Measured values: ChEMBL document CHEMBL5649170, “Sustained microglial depletion with CSF1R inhibitor impairs parenchymal plaque development in an Alzheimer's disease model” (Nat Commun, 2019)

Columns and labels:
[1] = Drug concentration in wildtype mouse brain at 75 ppm administered as rodent chow starting from 1.5 months and measured after 5 months; type: ADME, tissue-based; settings: route po, time 3.5 months, read-out: Ct
How it was run: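 WT or 5xFAD mice were fed PLX3397 in AIN-76A chow at 600 ppm or 75 ppm from 1.5 to 5 months of age. Terminal brain and plasma drug concentrations were determined at study end.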

Mus musculus [2] = assay: Antialzheimer activity in 5XFAD mouse assessed as average plaque volume in somatosensory cortex at 75 ppm administered as rodent chow starting from 1.5 months and measured after 5 months by immunolabeling based confocal microscopic analysis (reference value: 871.142 to 1628.317 microm3); type: functional; settings: route po, time 3.5 months, 2555 h
How it was run: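 5xFAD mice fed PLX3397 at 75 ppm in AIN-76A chow from 1.5 to 5 months of age; retrosplenial and somatosensory cortex sections stained with Thio-S and immunolabeled for IBA1; confocal imaging, IBA1+ cells and plaques quantified per region; two-tailed independent t-test, n = 4–5 per group, mean ± SEM.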

[3] = target: T1, Macrophage colony-stimulating factor 1 receptor (Mus musculus) (UniProt P09581); assay: In vivo inhibition of CSF1R in wildtype mouse assessed as microglial numbers by measuring number of Iba positive cells per FOV in […] cortex at 75 ppm administered as rodent chow starting from 1.5 months and measured after 5 months by immunolabeling based confocal microscopic analysis (reference value: 200 to 275); type: functional; settings: route po, time 3.5 months
T1 sequence (whole entry): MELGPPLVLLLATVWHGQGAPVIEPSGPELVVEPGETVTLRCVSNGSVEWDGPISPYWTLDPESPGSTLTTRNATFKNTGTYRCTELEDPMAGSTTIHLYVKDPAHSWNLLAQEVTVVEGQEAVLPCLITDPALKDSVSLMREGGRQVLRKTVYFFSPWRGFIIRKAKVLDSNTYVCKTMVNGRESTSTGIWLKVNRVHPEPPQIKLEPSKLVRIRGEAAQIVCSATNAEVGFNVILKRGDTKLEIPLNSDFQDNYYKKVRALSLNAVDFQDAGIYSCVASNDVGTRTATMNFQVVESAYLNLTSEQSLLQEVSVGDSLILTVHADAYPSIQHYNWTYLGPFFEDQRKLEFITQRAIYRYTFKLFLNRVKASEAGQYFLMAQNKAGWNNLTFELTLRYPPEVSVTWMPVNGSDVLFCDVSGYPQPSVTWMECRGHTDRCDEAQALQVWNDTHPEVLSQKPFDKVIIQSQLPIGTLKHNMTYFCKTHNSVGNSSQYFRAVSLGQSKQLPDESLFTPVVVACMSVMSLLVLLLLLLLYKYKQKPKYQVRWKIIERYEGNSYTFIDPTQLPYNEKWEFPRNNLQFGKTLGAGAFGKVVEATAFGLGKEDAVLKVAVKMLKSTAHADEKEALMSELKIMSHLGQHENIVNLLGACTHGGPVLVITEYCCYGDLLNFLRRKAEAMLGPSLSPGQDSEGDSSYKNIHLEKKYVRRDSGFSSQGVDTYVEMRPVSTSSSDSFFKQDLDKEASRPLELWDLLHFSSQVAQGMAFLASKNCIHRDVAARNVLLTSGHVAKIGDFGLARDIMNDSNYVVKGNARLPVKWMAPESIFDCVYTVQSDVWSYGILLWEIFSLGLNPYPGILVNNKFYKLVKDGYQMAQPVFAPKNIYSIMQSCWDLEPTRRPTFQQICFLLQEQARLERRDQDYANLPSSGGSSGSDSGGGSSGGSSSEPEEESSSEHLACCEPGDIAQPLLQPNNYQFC

Mus musculus [4] = assay: Antialzheimer activity in mouse harboring CX3CR1-GFP+/- assessed as microglial elimination in brain at 600 ppm administered as chow for 7 days relative to control; type: functional; settings: route po, time 7 day
Angiopoietin-1 receptor = Angiopoietin-1 receptor (Homo sapiens, UniProt Q02763); assay: Inhibition of TEK (unknown origin)
[5] = target: Calcium/calmodulin-dependent protein kinase type 1D (Homo sapiens, UniProt Q8IU85); assay: Inhibition of CAMK1D (unknown origin)
Mus musculus [6] = assay: Antialzheimer activity in 5XFAD mouse assessed as number of This-S positive cells per FOV in somatosensory cortex at 1200 ppm administered as rodent chow starting from 1.5 months to 4 months followed by compound removal and measured after 1 months by immunolabelling based confocal microscopic analysis (reference value: 34 to 79); type: functional; settings: route po, time 2.5 months, 1825 h
How it was run: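 For the repopulation paradigm, 5xFAD mice ate 1200 ppm PLX5622 chow from 1.5 to 4 months of age. Inhibitor chow was then withdrawn, and brains were examined one month later. Sections were stained with Thio-S and immunolabeled for IBA1, then analysed by confocal microscopy in cortical regions.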

[7] = target: Macrophage-stimulating protein receptor (Homo sapiens, UniProt Q04912); assay: Inhibition of MST1R (unknown origin)
Mus musculus [8] = assay: Antialzheimer activity in 5XFAD mouse assessed as number of open arm entries at 1200 ppm administered as rodent chow for 10 to 24 weeks by Elevated plus maze test (reference value: 10 to 33); type: functional; settings: route po, time 10-24 weeks
Activin receptor type-1B = Activin receptor type-1B (Homo sapiens, UniProt P36896); assay: Inhibition of ACVR1B (unknown origin)
[9] = target: Serine/threonine-protein kinase D2 (Homo sapiens, UniProt Q9BZL6); assay: Inhibition of PRKD2 (unknown origin)
[10] = AUC (0 to infinity) in mouse at 1.92 mg/kg, iv administered as single dose; type: ADME, organism-based; settings: in vivo
[11] = Effect on C1qa gene expression in 5XFAD mouse hippocampus at 1200 ppm administered as rodent chow starting from 1.5 months and measured after 7 months by RNA-Seq analysis (reference value: 61.868 to 70.581 RPKM); type: functional; settings: route po, time 5.5 months, 4015 h
How it was run: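 WT and 5xFAD mice were treated with 1200 ppm PLX5622 chow or control chow from 1.5 to 7 months of age. Brains were microdissected into cortex, hippocampus and thalamus, and RNA was extracted from tissue powder. Whole-transcriptome RNA-Seq libraries were sequenced, with n = 4 per group per region (48 samples).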

[12] = target: Serine/threonine-protein kinase 25 (Homo sapiens, UniProt O00506); assay: Inhibition of STK25 (unknown origin)
Mus musculus [13] = assay: Antialzheimer activity in 5XFAD mouse assessed as average diameter of claudin-5 blood vessels in Thio-S positive retro spinal cortex at 1200 ppm administered as rodent chow starting from 1.5 months and measured after 4 months by immunolabeling analysis; type: functional; settings: route po, time 2.5 months, 1825 h
[14] = target: Tyrosine-protein kinase HCK (Homo sapiens, UniProt P08631); assay: Inhibition of HCK (unknown origin)
[15] = target: Serine/threonine-protein kinase SIK2 (Homo sapiens, UniProt Q9H0K1); assay: Inhibition of SNF1LK2 (unknown origin)
Mus musculus [16] = assay: Antialzheimer activity in 5XFAD mouse assessed as number of Iba positive cells per FOV in microglia at 1200 ppm administered as rodent chow for 5 days by DAPI staining based immunolabeling analysis (reference value: 119 to 154); type: functional; settings: route po, time 5 day
[17] = target: Receptor tyrosine-protein kinase erbB-4 (Homo sapiens, UniProt Q15303); assay: Inhibition of ERBB4 (unknown origin)
[18] = target: Phosphatidylinositol 4-kinase beta (Homo sapiens, UniProt Q9UBF8); assay: Inhibition of PI4KB (unknown origin)
Sequence of Phosphatidylinositol 4-kinase beta (Q9UBF8 whole entry): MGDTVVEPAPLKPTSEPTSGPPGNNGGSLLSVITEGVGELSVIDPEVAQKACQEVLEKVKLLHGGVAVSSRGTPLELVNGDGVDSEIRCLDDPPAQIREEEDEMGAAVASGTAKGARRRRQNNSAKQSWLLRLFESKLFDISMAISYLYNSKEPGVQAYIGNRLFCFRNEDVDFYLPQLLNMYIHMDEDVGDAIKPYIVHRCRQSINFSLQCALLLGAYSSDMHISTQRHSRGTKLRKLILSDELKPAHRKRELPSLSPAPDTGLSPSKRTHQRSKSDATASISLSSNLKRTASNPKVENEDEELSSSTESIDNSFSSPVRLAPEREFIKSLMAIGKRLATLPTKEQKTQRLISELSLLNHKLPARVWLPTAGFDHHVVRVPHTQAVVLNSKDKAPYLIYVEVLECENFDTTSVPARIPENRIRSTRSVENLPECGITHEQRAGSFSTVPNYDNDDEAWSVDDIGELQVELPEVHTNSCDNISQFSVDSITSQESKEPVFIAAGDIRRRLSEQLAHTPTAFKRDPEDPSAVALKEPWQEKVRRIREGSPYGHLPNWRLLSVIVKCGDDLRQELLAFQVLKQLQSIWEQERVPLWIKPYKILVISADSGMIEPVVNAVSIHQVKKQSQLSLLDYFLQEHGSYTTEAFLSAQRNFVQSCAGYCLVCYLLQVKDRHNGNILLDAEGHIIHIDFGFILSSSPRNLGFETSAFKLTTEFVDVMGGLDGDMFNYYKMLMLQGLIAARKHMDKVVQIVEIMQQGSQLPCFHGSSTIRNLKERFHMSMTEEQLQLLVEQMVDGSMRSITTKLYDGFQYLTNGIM

Sequence of Serine/threonine-protein kinase 25 (O00506 whole entry): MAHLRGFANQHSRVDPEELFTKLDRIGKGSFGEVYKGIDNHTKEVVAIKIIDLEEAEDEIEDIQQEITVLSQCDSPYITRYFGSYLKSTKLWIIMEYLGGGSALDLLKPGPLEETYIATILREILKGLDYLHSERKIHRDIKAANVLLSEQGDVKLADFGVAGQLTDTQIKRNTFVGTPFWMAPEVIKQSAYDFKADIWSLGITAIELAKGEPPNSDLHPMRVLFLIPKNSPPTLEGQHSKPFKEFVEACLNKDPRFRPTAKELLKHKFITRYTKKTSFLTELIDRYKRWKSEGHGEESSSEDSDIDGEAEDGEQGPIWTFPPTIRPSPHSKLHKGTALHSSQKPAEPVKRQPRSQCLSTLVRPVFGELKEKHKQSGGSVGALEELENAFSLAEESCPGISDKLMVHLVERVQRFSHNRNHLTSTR
Sequence of Macrophage-stimulating protein receptor (Q04912 25-304 limits assumed): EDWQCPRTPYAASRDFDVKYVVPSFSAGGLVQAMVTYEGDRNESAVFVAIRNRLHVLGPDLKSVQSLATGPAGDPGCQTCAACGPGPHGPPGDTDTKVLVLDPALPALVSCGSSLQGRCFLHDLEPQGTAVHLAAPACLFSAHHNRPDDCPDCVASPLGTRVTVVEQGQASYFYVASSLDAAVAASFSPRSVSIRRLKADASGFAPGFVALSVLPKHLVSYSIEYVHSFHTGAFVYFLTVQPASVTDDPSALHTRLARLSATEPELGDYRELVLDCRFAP
Sequence of Macrophage-stimulating protein receptor (Q04912 310-1400 limits assumed): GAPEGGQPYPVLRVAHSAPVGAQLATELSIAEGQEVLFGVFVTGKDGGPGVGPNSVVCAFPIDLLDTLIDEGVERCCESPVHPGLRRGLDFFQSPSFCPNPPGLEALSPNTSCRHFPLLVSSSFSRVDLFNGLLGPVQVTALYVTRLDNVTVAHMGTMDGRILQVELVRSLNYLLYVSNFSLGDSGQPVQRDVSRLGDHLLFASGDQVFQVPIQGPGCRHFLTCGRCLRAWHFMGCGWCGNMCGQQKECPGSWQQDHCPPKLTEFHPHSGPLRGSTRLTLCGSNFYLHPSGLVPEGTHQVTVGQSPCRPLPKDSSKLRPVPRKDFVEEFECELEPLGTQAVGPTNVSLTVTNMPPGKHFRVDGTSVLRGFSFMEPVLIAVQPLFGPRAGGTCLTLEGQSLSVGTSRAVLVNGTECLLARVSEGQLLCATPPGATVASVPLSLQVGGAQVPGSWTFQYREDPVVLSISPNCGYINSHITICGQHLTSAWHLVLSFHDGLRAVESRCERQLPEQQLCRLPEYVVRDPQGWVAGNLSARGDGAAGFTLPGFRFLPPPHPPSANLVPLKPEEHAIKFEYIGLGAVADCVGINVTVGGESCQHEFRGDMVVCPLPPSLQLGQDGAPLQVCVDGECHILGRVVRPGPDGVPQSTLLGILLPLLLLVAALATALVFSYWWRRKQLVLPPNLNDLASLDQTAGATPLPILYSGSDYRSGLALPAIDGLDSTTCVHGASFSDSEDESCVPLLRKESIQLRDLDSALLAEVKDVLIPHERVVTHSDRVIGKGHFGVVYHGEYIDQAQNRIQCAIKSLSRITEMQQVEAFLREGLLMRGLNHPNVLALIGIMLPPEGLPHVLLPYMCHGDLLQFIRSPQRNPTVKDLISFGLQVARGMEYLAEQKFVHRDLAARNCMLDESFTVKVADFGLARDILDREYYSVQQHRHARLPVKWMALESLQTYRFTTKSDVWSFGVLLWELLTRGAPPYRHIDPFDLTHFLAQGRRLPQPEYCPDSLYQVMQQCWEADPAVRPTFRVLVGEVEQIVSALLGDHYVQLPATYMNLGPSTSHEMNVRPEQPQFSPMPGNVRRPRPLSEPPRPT
Sequence of Receptor tyrosine-protein kinase erbB-4 (Q15303 whole entry): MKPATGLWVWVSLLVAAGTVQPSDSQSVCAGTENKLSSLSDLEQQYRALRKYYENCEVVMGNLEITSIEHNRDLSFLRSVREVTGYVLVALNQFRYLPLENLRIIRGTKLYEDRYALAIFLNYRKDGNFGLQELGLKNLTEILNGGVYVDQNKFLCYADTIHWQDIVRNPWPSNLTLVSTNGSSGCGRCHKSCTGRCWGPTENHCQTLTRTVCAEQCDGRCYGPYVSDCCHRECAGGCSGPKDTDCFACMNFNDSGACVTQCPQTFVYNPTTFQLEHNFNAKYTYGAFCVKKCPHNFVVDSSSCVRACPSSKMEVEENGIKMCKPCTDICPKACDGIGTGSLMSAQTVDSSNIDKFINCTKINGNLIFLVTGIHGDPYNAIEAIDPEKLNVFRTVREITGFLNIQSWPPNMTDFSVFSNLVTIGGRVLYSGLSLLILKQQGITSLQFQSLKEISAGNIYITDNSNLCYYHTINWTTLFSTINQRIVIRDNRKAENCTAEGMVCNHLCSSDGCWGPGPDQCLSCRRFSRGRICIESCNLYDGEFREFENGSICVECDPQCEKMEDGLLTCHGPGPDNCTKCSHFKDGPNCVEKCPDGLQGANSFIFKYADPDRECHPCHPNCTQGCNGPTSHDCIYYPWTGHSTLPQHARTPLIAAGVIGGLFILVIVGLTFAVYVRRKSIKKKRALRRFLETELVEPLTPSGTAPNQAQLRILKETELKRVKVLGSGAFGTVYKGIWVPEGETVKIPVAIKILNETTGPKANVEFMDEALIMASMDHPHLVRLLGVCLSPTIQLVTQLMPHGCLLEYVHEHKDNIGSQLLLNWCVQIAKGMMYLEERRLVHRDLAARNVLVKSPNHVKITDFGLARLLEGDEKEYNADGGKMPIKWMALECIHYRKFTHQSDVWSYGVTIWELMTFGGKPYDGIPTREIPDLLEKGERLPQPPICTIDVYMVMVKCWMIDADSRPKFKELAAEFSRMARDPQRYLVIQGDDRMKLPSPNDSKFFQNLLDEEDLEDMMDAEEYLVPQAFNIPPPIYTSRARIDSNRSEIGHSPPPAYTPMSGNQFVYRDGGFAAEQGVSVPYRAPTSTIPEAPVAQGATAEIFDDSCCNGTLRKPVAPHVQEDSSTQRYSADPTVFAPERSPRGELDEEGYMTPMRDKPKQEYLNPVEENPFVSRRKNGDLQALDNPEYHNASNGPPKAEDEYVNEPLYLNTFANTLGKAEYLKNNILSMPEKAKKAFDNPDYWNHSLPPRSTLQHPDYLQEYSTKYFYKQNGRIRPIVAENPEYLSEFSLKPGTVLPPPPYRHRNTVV
Sequence of Activin receptor type-1B (P36896 whole entry): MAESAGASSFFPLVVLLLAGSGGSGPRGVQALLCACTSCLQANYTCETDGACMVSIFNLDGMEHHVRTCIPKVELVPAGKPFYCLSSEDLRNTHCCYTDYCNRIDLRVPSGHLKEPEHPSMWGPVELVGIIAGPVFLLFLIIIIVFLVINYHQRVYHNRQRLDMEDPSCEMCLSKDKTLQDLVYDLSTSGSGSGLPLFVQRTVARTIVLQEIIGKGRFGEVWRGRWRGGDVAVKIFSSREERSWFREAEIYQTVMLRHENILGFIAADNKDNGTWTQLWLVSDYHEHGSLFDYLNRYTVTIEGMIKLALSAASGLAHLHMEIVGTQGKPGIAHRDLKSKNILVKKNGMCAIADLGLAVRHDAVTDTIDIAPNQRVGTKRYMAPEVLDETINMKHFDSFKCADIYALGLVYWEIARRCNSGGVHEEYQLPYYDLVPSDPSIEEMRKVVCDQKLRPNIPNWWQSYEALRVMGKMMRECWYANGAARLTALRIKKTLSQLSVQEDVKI
Sequence of Calcium/calmodulin-dependent protein kinase type 1D (Q8IU85 whole entry): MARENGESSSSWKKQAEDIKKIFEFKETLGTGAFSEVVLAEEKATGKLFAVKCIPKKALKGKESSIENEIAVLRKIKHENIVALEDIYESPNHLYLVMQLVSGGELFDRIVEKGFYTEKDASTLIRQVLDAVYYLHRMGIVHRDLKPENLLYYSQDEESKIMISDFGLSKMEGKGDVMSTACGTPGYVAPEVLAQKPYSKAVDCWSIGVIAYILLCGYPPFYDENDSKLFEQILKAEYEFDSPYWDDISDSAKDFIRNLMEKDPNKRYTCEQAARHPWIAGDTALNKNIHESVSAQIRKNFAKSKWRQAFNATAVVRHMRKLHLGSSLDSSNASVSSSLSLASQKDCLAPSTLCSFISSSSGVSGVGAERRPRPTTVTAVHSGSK

For `FC(F)(F)c1ccc(CNc2ccc(Cc3c[nH]c4ncc(Cl)cc34)cn2)cn1` [PEXIDARTINIB], which concentration at 2555 h [1] is on record?
The concentration at 2555 h was 300 nM.

And the Activity (Mus musculus [2])?
The Activity was 628.64 um3.

What about the Activity [3] of the same compound?
The Activity was 162.

What about the Activity (Mus musculus [4]) of the same compound?
Its Activity is >99%.

For `COc1ncc(F)cc1CNc1ccc(Cc2c[nH]c3ncc(C)cc23)c(F)n1` [PLX-5622], which IC50 (Angiopoietin-1 receptor) is on record?
The IC50 was > 1000 nM.

And the IC50 [5]?
Its IC50 is > 1000 nM.

And the Activity (Mus musculus [6])?
Its Activity is 15.

What about the IC50 [7] of the same compound?
The IC50 was > 1000 nM.

What about the Activity (Mus musculus [8]) of the same compound?
Its Activity is 15.

And the IC50 (Activin receptor type-1B)?
The IC50 was > 1000 nM.

And the IC50 [9]?
The IC50 was > 1000 nM.

What about the AUC(0-inf) [10] of the same compound?
The AUC(0-inf) was 15500 ng·h/mL.

What about the Activity [11] of the same compound?
Its Activity is 6.689 RPKM.

What about the IC50 [12] of the same compound?
Its IC50 is > 1000 nM.

And the Activity (Mus musculus [13])?
The Activity was 4.447 um.

What about the IC50 [14] of the same compound?
The IC50 was > 1000 nM.

And the IC50 [15]?
The IC50 was > 1000 nM.

What about the Activity (Mus musculus [16]) of the same compound?
Its Activity is 1.

And the IC50 [17]?
The IC50 was > 1000 nM.

And the IC50 [18]?
The IC50 was > 1000 nM.
